Tests used:
[1] = substrate: CC1=C(CCC(=O)NCCCN2CCN(CCCNC(=O)CCC3=C(C)C(=O)c4cccc(O)c4C3=O)CC2)C(=O)c2c(O)cccc2C1=O; experiment: Vmax is the maximum velocity of the TcTR (Trypanosoma cruzi trypanothione reductase) catalyzed NADPH oxidation.
[2] = substrate: CC1=C(CCC(=O)NCCCCNCCCNC(=O)CCC2=C(C)C(=O)c3cccc(O)c3C2=O)C(=O)c2c(O)cccc2C1=O; experiment: as above
[3] = substrate: CC1=C(CCCCCC(=O)NCCCN2CCN(CCCNC(=O)CCCCCC3=C(C)C(=O)c4ccccc4C3=O)CC2)C(=O)c2ccccc2C1=O; experiment: as above
[4] = substrate: CC1=C(CCCC(=O)NCCCN2CCN(CCCNC(=O)CCCC3=C(C)C(=O)c4ccccc4C3=O)CC2)C(=O)c2ccccc2C1=O; experiment: as above
[5] = substrate: CC1=C(CCCCCC(=O)NCCCCNCCCNC(=O)CCCCCC2=C(C)C(=O)c3ccccc3C2=O)C(=O)c2ccccc2C1=O; experiment: (§1) The Michaelis-Menten constant for NADPH oxidation by TcTR (Trypanosoma cruzi trypanothione reductase)
Outline: (§2)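 Recombinant TcTR (0.6 U) in 20 mM Hepes, 1 mM EDTA, 0.15 M KCl, pH 7.25 at 22 °C, with 200 µM NADPH and naphthoquinone at five concentrations (0–100 µM) in 1% DMSO. NADPH oxidation at 340 nm; intrinsic oxidase rate not subtracted. Km and Vmax from nonlinear Michaelis–Menten fit; kcat and kcat/Km calculated.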

[6] = substrate: CC1=C(CCC(=O)NCCCNCCCNC(=O)CCC2=C(C)C(=O)c3cccc(O)c3C2=O)C(=O)c2c(O)cccc2C1=O; experiment: as §1
Outline: as §2

[7] = substrate: CC1=C(CCC(=O)NCCCN2CCN(CCCNC(=O)CCC3=C(C)C(=O)c4ccccc4C3=O)CC2)C(=O)c2ccccc2C1=O; experiment: as §1
Outline: as §2

[8] = substrate: CC1=CC(=O)c2c(O)cccc2C1=O; experiment: as §1
Outline: as §2

[9] = substrate: CC1=C(CCCCCC(=O)NCCCNCCCNC(=O)CCCCCC2=C(C)C(=O)c3cccc(O)c3C2=O)C(=O)c2c(O)cccc2C1=O; experiment: as §1
Outline: as §2

[10] = substrate: CC1=C(CCCCCC(=O)NCCCCNCCCNC(=O)CCCCCC2=C(C)C(=O)c3cccc(O)c3C2=O)C(=O)c2c(O)cccc2C1=O; experiment: as §1
Outline: as §2

[11] = substrate: CC1=C(CCCCC(=O)NCCCCNCCCNC(=O)CCCCC2=C(C)C(=O)c3cccc(O)c3C2=O)C(=O)c2c(O)cccc2C1=O; experiment: as §1
Outline: as §2

[12] = substrate: CC1=C(CCCC(=O)NCCCNCCCNC(=O)CCCC2=C(C)C(=O)c3ccccc3C2=O)C(=O)c2ccccc2C1=O; experiment: as §1
Outline: as §2

[13] = substrate: CC1=C(CCC(=O)NCCCCNCCCNC(=O)CCC2=C(C)C(=O)c3ccccc3C2=O)C(=O)c2ccccc2C1=O; experiment: as §1
Outline: as §2

[14] = substrate: CC1=C(CCC(=O)NCCCNCCCNC(=O)CCC2=C(C)C(=O)c3ccccc3C2=O)C(=O)c2ccccc2C1=O; experiment: as §1
Outline: as §2

[15] = substrate: CC1=C(CCC(=O)NCCCN2CCN(CCCNC(=O)CCC3=C(C)C(=O)c4cccc(O)c4C3=O)CC2)C(=O)c2c(O)cccc2C1=O; experiment: as §1
Outline: as §2

[16] = substrate: CC1=C(CCCC(=O)NCCCCNCCCNC(=O)CCCC2=C(C)C(=O)c3cccc(O)c3C2=O)C(=O)c2c(O)cccc2C1=O; experiment: as §1
Outline: as §2

[17] = substrate: CC1=C(CCC(=O)NCCCCNCCCNC(=O)CCC2=C(C)C(=O)c3cccc(O)c3C2=O)C(=O)c2c(O)cccc2C1=O; experiment: as §1
Outline: as §2

[18] = substrate: CC1=C(CCCCCC(=O)NCCCN2CCN(CCCNC(=O)CCCCCC3=C(C)C(=O)c4ccccc4C3=O)CC2)C(=O)c2ccccc2C1=O; experiment: as §1
Outline: as §2

[19] = substrate: CC1=C(CCCCC(=O)NCCCN2CCN(CCCNC(=O)CCCCC3=C(C)C(=O)c4ccccc4C3=O)CC2)C(=O)c2ccccc2C1=O; experiment: as §1
Outline: as §2

[20] = substrate: CC1=C(CCCC(=O)NCCCN2CCN(CCCNC(=O)CCCC3=C(C)C(=O)c4cccc(O)c4C3=O)CC2)C(=O)c2c(O)cccc2C1=O; experiment: as §1
Outline: as §2

[21] = substrate: CC1=C(CCCCC(=O)NCCCCNCCCNC(=O)CCCCC2=C(C)C(=O)c3ccccc3C2=O)C(=O)c2ccccc2C1=O; experiment: as §1
Outline: as §2

[22] = substrate: CC1=C(CCCCCC(=O)NCCCNCCCNC(=O)CCCCCC2=C(C)C(=O)c3ccccc3C2=O)C(=O)c2ccccc2C1=O; experiment: as §1
Outline: as §2

[23] = substrate: CC1=CC(=O)c2ccccc2C1=O; experiment: as §1
Outline: as §2

[24] = substrate: CC1=C(CCCC(=O)NCCCN2CCN(CCCNC(=O)CCCC3=C(C)C(=O)c4ccccc4C3=O)CC2)C(=O)c2ccccc2C1=O; experiment: as §1
Outline: as §2

[25] = substrate: CC1=C(CCCC(=O)NCCCNCCCNC(=O)CCCC2=C(C)C(=O)c3cccc(O)c3C2=O)C(=O)c2c(O)cccc2C1=O; experiment: as §1
Outline: as §2

[26] = substrate: CC1=C(CCCCC(=O)NCCCNCCCNC(=O)CCCCC2=C(C)C(=O)c3ccccc3C2=O)C(=O)c2ccccc2C1=O; experiment: as §1
Outline: as §2

[27] = substrate: CC1=C(CCCCC(=O)NCCCN2CCN(CCCNC(=O)CCCCC3=C(C)C(=O)c4cccc(O)c4C3=O)CC2)C(=O)c2c(O)cccc2C1=O; experiment: as §1
Outline: as §2

[28] = substrate: CC1=C(CCCC(=O)NCCCCNCCCNC(=O)CCCC2=C(C)C(=O)c3ccccc3C2=O)C(=O)c2ccccc2C1=O; experiment: as §1
Outline: as §2

[29] = substrate: CC1=C(CCCCCC(=O)NCCCN2CCN(CCCNC(=O)CCCCCC3=C(C)C(=O)c4cccc(O)c4C3=O)CC2)C(=O)c2c(O)cccc2C1=O; experiment: as §1
Outline: as §2

[30] = substrate: CC1=C(CCCCC(=O)NCCCNCCCNC(=O)CCCCC2=C(C)C(=O)c3cccc(O)c3C2=O)C(=O)c2c(O)cccc2C1=O; experiment: as §1
Outline: as §2

[31] = substrate: CC1=C(CCCCCC(=O)NCCCNCCCNC(=O)CCCCCC2=C(C)C(=O)c3ccccc3C2=O)C(=O)c2ccccc2C1=O; experiment: (§3) Vmax is the maximum velocity of the TcTR (Trypanosoma cruzi trypanothione reductase) catalyzed NADH oxidation.
[32] = substrate: CC1=C(CCCCC(=O)NCCCN2CCN(CCCNC(=O)CCCCC3=C(C)C(=O)c4cccc(O)c4C3=O)CC2)C(=O)c2c(O)cccc2C1=O; experiment: as §3

B1: Trypanothione reductase (Trypanosoma cruzi), P28593 (protein)
chain: MMSKIFDLVVIGAGSGGLEAAWNAATLYKKRVAVIDVQMVHGPPFFSALGGTCVNVGCVPKKLMVTGAQYMEHLRESAGFGWEFDRTTLRAEWKKLIAVKDEAVLNINKSYEEMFRDTEGLEFFLGWGSLESKNVVNVRESADPASAVKERLETENILLASGSWPHMPNIPGIEHCISSNEAFYLPEPPRRVLTVGGGFISVEFAGIFNAYKPKDGQVTLCYRGEMILRGFDHTLREELTKQLTANGIQILTKENPAKVELNADGSKSVTFESGKKMDFDLVMMAIGRSPRTKDLQLQNAGVMIKNGGVQVDEYSRTNVSNIYAIGDVTNRVMLTPVAINEAAALVDTVFGTNPRKTDHTRVASAVFSIPPIGTCGLIEEVASKRYEVVAVYLSSFTPLMHNISGSKYKTFVAKIITNHSDGTVLGVHLLGDNAPEIIQGVGICLKLNAKISDFYNTIGVHPTSAEELCSMRTPSYYYVKGEKMEKPSEASL
[1]
  Vmax: 4.74 µM/min/mg
[2]
  Vmax (µM min-1 mg-1): 4.44
[3]
  Vmax: 0.47 µM/min/mg
[4]
  Vmax: 0.6 µM/min/mg
[5]
  Km: 21 µM
[6]
  Km: 230 µM
[7]
  Km: 14 µM
[8]
  Km: 15 µM
[9]
  Km: 28 µM
[10]
  Km: 37 µM
[11]
  Km: 20 µM
[12]
  Km: 23 µM
[13]
  Km: 30 µM
[14]
  Km: 47 µM
[15]
  Km: 78 µM
[16]
  Km: 93 µM
[17]
  Km: 48 µM
[18]
  Km: 12 µM
[19]
  Km: 16 µM
[20]
  Km: 52 µM
[21]
  Km: 16 µM
[22]
  Km: 3 µM
[23]
  Km: 21 µM
[24]
  Km: 12 µM
[25]
  Km: 55 µM
[26]
  Km: 37 µM
[27]
  Km: 17 µM
[28]
  Km: 74 µM
[29]
  Km: 8 µM
[30]
  Km: 28 µM
[31]
  Vmax: 0.09 µM/min/mg
[32]
  Vmax: 5.13 µM/min/mg
